From ChEMBL document CHEMBL4038269, “Design, synthesis and evaluation of novel feruloyl-donepezil hybrids as potential multitarget drugs for the treatment of Alzheimer's disease” (Eur J Med Chem, 2017)
pEC50, pIC50: −log10 of the molar value. Activity calls are given as the source filed them.

How the values were obtained:
Acetylcholinesterase = Acetylcholinesterase (Electrophorus electricus, UniProt O42275); test: Inhibition of Electrophorus electricus AChE using acetylthiocholine iodide as substrate pretreated for 10 mins followed by substrate addition measured at 12 secs interval for 5 mins by Ellman's method
[1] = Antioxidant activity assessed as DPPH radical scavenging activity measured after 30 mins; type: functional
Summary of the method: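 DPPH scavenging: compound at 12.5, 25, 50 and 100 µM in ethanol (4 mL) mixed with 1 mL of 0.5 mM DPPH in ethanol. Shaken 30 min at room temperature, absorbance read at 517 nm. % inhibition = (A control − A sample)/A control × 100. Run in triplicate; EC50 obtained by linear regression of mean values.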

Mus musculus [2] = test: Anti-inflammatory activity in Swiss mouse model of LPS-induced peritonitis assessed as inhibition of leukocyte migration at 100 umol/kg, po pretreated for 30 mins followed by LPS challenge measured after 4 hrs by Neubauer chamber method; type: functional, organism-based
Summary of the method: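 Adult male Swiss mice (22-28 g), n=8 per group, dosed orally with 100 µmol/kg or vehicle (saline + DMSO 2%). 30 min later E. coli 026:B6 LPS, 100 µg/kg i.p. in sterile saline. Killed at 4 h by halothane overdose. Peritoneum lavaged with 10 ml PBS containing 0.5% sodium citrate. Total leukocytes counted in a Neubauer chamber, expressed as cells per cavity, mean ± SEM.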

Mus musculus [3] = test: Antinociceptive activity in carrageenan-induced Swiss mouse model of mechanical hyperalgesia at 100 umol/kg, po pretreated for 1 hr followed by carrageenan challenge measured at 3 hrs post dose by Von Frey filament assay; type: functional, organism-based
Summary of the method: (§1)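 Male Swiss mice (n=8) dosed orally with 100 µmol/kg or vehicle 1 h before intraplantar carrageenan (100 µg/paw). Mechanical threshold measured by up-and-down Von Frey method after 60 min acclimation on a wire screen. Started at 0.4 g filament, ≥6 trials at 10 s intervals, about 4 s per application. Reported as mean threshold in grams ± SEM.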

Mus musculus [4] = test: Anti-inflammatory activity in Swiss mouse assessed as reduction in carrageenan-induced paw edema at 100 umol/kg, po pretreated for 1 hr followed by carrageenan challenge after 3 hrs by plethysmometer; type: functional, organism-based
Summary of the method: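 Adult male Swiss mice (22-28 g), fasted overnight, given vehicle (DMSO 2% in sterile saline) or 100 µmol/kg orally 1 h before intraplantar carrageenan. Methods give 400 µg/20 µl and n=10 per group; figure legend gives 100 µg/paw and n=8. Right hind paw volume read by plethysmometer at 1, 3 and 5 h. Reported as change in µL from basal volume, mean ± SEM.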

SH-SY5Y [5] = test: Antioxidant activity in human SH-SY5Y cells assessed as reduction in H2O2-induced reactive oxygen species formation at 40 uM measured after 24 hrs by DCFH-DA probe based fluorescence assay relative to control; type: functional; parameters: scale not given: the % may be the effect or the level left
[6] = Cytotoxicity against human SH-SY5Y cells assessed as reduction in cell viability at 40 uM after 24 hrs by MTT assay relative to control; type: cell-based; details: read-out: INH
Summary of the method: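 SH-SY5Y cells seeded at 2 x 10^4 cells/well, grown 24 h, then exposed to compound 1.25–40 µM for 24 h at 37 °C. MTT (5 mg/mL in PBS) added for 2 h and formazan dissolved in isopropanol. Read at 570 nm, reference 690 nm. Viability loss reported as percent at the top concentration, 40 µM.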

SH-SY5Y [7] = test: Antioxidant activity in human SH-SY5Y cells assessed as reduction in H2O2-induced reactive oxygen species formation at 10 uM measured after 24 hrs by DCFH-DA probe based fluorescence assay; type: functional, cell-based
[8] = Metal chelating activity assessed as absorption maximum for compound-Cu2+ complex formation at 75 uM after 30 mins by UV-Vis spectrophotometric method (reference value: 237.2 nanometer); type: functional
Summary of the method: (§2)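 UV-Vis spectra in ethanol of compound at 75 µM alone or after 30 min incubation with CuSO4, FeSO4, FeCl3 or ZnCl2 (150 µM). Absorption maxima recorded.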

[9] = Metal chelating activity assessed as absorption maximum for compound-Fe2+ complex formation at 75 uM after 30 mins by UV-Vis spectrophotometric method (reference value: 237.2 nanometer); type: functional; summary of the method: as §2
[10] = Metal chelating activity assessed as compound-Fe3+ complex formation at 75 uM after 30 mins by UV-Vis spectrophotometric method; type: functional; summary of the method: as §2
[11] = Metal chelating activity assessed as absorption maximum for compound-Zn2+ complex formation at 75 uM after 30 mins by UV-Vis spectrophotometric method; type: functional; summary of the method: as §2
SH-SY5Y [12] = test: Antioxidant activity in human SH-SY5Y cells assessed as increase in GSH level at 20 uM after 24 hrs by MCB probe based assay relative to control; type: functional
Summary of the method: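 SH-SY5Y cells (DMEM, 10% FBS, 37 °C, 5% CO2) seeded at 2 x 10^4 cells/well and grown 24 h. Treated with 20 µM compound for 3-24 h. Then 50 µM monochlorobimane in PBS for 30 min at 37 °C. GSH fluorescence read at ex 360/em 465 nm, as % of control cells. Mean ± SD of three independent experiments.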

Mus musculus [13] = test: In vivo inhibition of COX-1 activity in carrageenan-induced Swiss mouse serum at 100 umol/kg, po pretreated for 1 hr followed by carrageenan challenge after 3 hrs by ELISA relative to control; type: functional
Summary of the method: (§3)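 Male Swiss mice given oral drug (100 µmol/kg) or vehicle 1 h before intraplantar carrageenan (legend: 400 µg/paw). At 3 h, animals anaesthetised with chloral hydrate and cardiac blood taken. Serum separated (1500 rpm, 20 min) and frozen at -70 °C. COX-1, COX-2 and 5-LOX measured by specific sandwich ELISA at 450 nm. Expressed as % enzymatic activity, mean ± SEM, n=8.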

Mus musculus [14] = test: In vivo inhibition of COX-2 activity in carrageenan-induced Swiss mouse serum at 100 umol/kg, po pretreated for 1 hr followed by carrageenan challenge after 3 hrs by ELISA relative to control; type: functional; summary of the method: as §3
Mus musculus [15] = test: Antiinflammatory activity in formalin-induced nociception Swiss mouse model assessed as reduction in time spent licking formalin injected hind paw during inflammatory phase at 100 umol/kg, po pretreated for 1 hr followed by formalin challenge measured after 20 to 30 mins; type: functional, organism-based
Summary of the method: (§4)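 Male Swiss mice (22-28 g), n=8 per group, given oral vehicle (saline + DMSO 2%) or 100 µmol/kg 1 h before formalin (5% in 0.9% saline, 20 µl) into the right hind paw sub-plantar region. Morphine 39 µmol/kg i.p. was given 30 min before. Paw-licking time recorded at 0–5 min (neurogenic phase) and 20–30 min (inflammatory phase).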

Mus musculus [16] = test: Neurotoxicity in Swiss mouse assessed as induction of motor impairment at 100 umol/kg, po measured after 1 hr by open filed test; type: toxicity, organism-based; details: in vivo
Summary of the method: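 Male Swiss mice (n=8) given vehicle or compound orally 1 h before open-field test. Crossings of the central four and peripheral 12 squares counted separately.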

Mus musculus [17] = test: Antinociceptive activity in carrageenan-induced Swiss mouse model of mechanical hyperalgesia at 100 umol/kg, po pretreated for 1 hr followed by carrageenan challenge measured at 3 hrs to 7 hrs post dose by Von Frey filament assay; type: functional, organism-based; summary of the method: as §1
SH-SY5Y [18] = test: Pro-oxidant activity in human SH-SY5Y cells assessed as increase in H2O2-induced reactive oxygen species formation at 20 to 40 uM pretreated for 24 hrs followed by H2O2 addition by DCFH-DA probe based fluorescence assay; type: ADME, cell-based
Cholinesterase = Cholinesterase (Equus caballus, UniProt P81908); test: Inhibition of equine serum BuChE using butyrylthiocholine iodide as substrate pretreated for 10 mins followed by substrate addition measured at 12 secs interval for 5 mins by Ellman's method
Summary of the method: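 Ellman assay in 0.1 M sodium phosphate pH 7.4, enzyme 0.5 U/mL, DTNB 10 mM; concentration series preincubated 10 min before butyrylthiocholine iodide ([…]); A412 over 5 min at 12 s intervals. IC50 from fitted concentration-response curves, geometric mean of independent experiments, each in triplicate; DMSO ≤0.2% final.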

SH-SY5Y [19] = test: Antioxidant activity in human SH-SY5Y cells assessed as reduction in H2O2-induced reactive oxygen species formation measured after 24 hrs by DCFH-DA probe based fluorescence assay; type: functional, cell-based; details: for pIC50: Homo sapiens, SH-SY5Y, 24 h, read-out: IC50; for IC50: sh-sy5y
[20] = molecular target: Acetylcholinesterase (Electrophorus electricus) (UniProt O42275); test: Inhibition of Electrophorus electricus AChE at 30 uM using acetylthiocholine iodide as substrate pretreated for 10 mins followed by substrate addition measured at 12 secs interval for 5 mins by Ellman's method relative to control
Summary of the method: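 Enzyme (0.5 U/mL) with DTNB (10 mM) in 0.1 M sodium phosphate pH 7.4; compound at 30 μM preincubated 10 min, then acetylthiocholine or butyrylthiocholine iodide added ([…]); A412 read every 12 s for 5 min. Velocity as percent of vehicle control; means and pooled SD from 2-4 experiments in triplicate. DMSO ≤0.2% final.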

[21] = molecular target: Cholinesterase (Equus caballus) (UniProt P81908); test: Inhibition of equine serum BuChE at 30 uM using butyrylthiocholine iodide as substrate pretreated for 10 mins followed by substrate addition measured at 12 secs interval for 5 mins by Ellman's method relative to control
Mus musculus [22] = test: Antiinflammatory activity in formalin-induced nociception Swiss mouse model assessed as reduction in time spent licking formalin injected hind paw during neurogenic phase at 100 umol/kg, po pretreated for 1 hr followed by formalin challenge measured up to 5 mins; type: functional, organism-based; summary of the method: as §4

Chain of Acetylcholinesterase (O42275 whole entry): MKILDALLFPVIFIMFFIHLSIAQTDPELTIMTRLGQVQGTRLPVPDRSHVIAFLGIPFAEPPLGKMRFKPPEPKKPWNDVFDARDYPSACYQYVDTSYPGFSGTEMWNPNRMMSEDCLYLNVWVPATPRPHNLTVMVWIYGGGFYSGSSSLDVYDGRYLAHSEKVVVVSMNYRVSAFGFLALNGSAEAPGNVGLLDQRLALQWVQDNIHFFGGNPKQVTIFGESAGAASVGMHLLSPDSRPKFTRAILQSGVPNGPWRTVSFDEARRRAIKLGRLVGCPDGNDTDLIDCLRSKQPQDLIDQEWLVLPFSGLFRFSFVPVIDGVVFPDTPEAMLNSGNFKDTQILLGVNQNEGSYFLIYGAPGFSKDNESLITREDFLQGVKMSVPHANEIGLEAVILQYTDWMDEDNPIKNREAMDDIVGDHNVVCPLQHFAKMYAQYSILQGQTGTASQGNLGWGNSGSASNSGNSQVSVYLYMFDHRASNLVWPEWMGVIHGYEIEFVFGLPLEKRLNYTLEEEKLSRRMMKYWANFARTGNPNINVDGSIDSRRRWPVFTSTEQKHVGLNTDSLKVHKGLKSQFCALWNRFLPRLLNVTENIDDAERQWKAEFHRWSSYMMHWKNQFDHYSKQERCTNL
Chain of Acetylcholinesterase (Electrophorus electricus) (O42275 24-633 limits assumed): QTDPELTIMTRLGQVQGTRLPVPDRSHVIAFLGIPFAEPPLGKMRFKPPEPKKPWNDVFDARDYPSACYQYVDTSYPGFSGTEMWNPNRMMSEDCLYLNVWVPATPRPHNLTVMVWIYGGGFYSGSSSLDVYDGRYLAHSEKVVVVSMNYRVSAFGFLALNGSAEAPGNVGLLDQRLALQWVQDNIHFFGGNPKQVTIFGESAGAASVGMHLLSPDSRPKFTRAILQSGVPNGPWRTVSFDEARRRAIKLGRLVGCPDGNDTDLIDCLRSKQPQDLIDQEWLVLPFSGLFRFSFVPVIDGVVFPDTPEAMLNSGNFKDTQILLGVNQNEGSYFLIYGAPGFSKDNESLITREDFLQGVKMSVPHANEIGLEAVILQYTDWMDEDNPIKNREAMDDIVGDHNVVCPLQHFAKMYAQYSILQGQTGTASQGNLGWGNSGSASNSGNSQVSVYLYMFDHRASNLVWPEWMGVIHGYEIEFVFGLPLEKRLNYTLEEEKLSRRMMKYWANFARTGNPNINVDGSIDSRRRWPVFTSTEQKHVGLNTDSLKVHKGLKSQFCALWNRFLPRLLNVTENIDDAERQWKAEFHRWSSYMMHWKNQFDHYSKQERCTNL
Chain of Cholinesterase (P81908 whole entry): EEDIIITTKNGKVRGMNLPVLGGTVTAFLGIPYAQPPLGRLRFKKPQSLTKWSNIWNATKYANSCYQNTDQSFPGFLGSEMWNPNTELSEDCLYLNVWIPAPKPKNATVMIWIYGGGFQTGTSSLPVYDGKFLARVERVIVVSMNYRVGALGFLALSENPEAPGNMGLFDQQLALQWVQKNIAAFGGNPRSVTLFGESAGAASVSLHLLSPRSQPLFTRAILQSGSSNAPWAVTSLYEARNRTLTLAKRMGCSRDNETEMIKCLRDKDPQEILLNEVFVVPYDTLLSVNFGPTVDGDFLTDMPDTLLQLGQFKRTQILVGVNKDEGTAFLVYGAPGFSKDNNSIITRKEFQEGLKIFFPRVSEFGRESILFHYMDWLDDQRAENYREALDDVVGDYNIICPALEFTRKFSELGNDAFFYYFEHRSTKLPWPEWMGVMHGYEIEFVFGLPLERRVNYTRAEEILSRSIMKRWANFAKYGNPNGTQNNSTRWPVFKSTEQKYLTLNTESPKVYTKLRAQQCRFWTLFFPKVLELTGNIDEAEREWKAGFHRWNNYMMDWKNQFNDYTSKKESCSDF
Chain of Cholinesterase (Equus caballus) (P81908 whole entry): as above

## COc1ccc(/C=C/C(=O)OCC2CCN(Cc3ccc(Br)cc3)CC2)cc1O
Acetylcholinesterase
  pIC50: < 4.52
[1]
  pEC50: < 4.00

## COc1ccc(CN2CCC(COC(=O)/C=C/c3ccc(OC)c(O)c3)CC2)cc1
Acetylcholinesterase
  pIC50: < 4.52
[1]
  pEC50: < 4.00

## COc1cc(/C=C/C(=O)OCC2CCN(Cc3ccc(Br)cc3)CC2)ccc1O
Mus musculus [2]
  inhibition: Active
Mus musculus [3]
  Activity: Active
Mus musculus [4]
  Activity: Active
Acetylcholinesterase
  pIC50: < 4.52
[1]
  pEC50: 4.34
SH-SY5Y [5]
  Activity: <50%
[6]
  cytotoxicity at 24 h, 40 µM: 28%
SH-SY5Y [7]
  Activity: Active
[8]
  Activity: Active
[9]
  Activity: Active
[10]
  Activity: inactive
[11]
  Activity: inactive
SH-SY5Y [12]
  Activity: inactive
Mus musculus [13]
  inhibition in vivo at 100 µmol/kg: 30%
Mus musculus [14]
  inhibition in vivo at 100 µmol/kg: 60%
Mus musculus [15]
  Activity: Active
Mus musculus [16]
  Activity: Non-Toxic
Mus musculus [17]
  Activity: Active
SH-SY5Y [18]
  Activity: Toxic

## Cc1c(C)c2c(c(C)c1O)CCC(C)(C(=O)O)O2 (configuration not stated) [TROLOX]
[1]
  pEC50: 5.31

## COc1ccc(/C=C/C(=O)OCC2CCN(Cc3ccc(N4CCOCC4)cc3)CC2)cc1O
Acetylcholinesterase
  pIC50: < 4.52
[1]
  pEC50: < 4.00

## COc1cc(/C=C/C(=O)CC(=O)/C=C/c2ccc(O)c(OC)c2)ccc1O [CURCUMIN]
Cholinesterase
  pIC50: < 3.52

## COc1cc(/C=C/C(=O)OCC2CCN(Cc3ccc(Cl)cc3)CC2)ccc1O
Acetylcholinesterase
  pIC50: < 4.52
[1]
  pEC50: 4.69

## COc1ccc(/C=C/C(=O)OCC2CCN(Cc3ccc(Cl)cc3)CC2)cc1O
Acetylcholinesterase
  pIC50: < 4.52
[1]
  pEC50: 4.90

## COc1ccc(/C=C/C(=O)OCC2CCN(Cc3ccc([N+](=O)[O-])cc3)CC2)cc1O
Acetylcholinesterase
  pIC50: < 4.52
[1]
  pEC50: < 4.00

## COc1cc(/C=C/C(=O)O)ccc1O [FERULATE]
[1]
  pEC50: 4.45
SH-SY5Y [19]
  pIC50: 4.93

## COc1cc(/C=C/C(=O)OCC2CCN(Cc3ccc([N+](=O)[O-])cc3)CC2)ccc1O
[20]
  inhibition: 50%
[21]
  inhibition: 4.3%
Acetylcholinesterase
  pIC50: 4.78
[1]
  pEC50: 4.33
SH-SY5Y [19]
  Activity: Dose-dependent effect
  pIC50: 4.59
[6]
  cytotoxicity at 24 h, 40 µM: 9%
[8]
  Activity: Active
[9]
  Activity: Active
[10]
  Activity: inactive
[11]
  Activity: inactive
SH-SY5Y [12]
  fold change (FC): 1.2

## COc1ccc(/C=C/C(=O)O)cc1O [ISOFERULIC ACID]
[1]
  pEC50: < 4.00

## COc1ccc(/C=C/C(=O)OCC2CCN(Cc3ccc4c(c3)OCO4)CC2)cc1O
Acetylcholinesterase
  pIC50: < 4.52
[1]
  pEC50: < 4.00
SH-SY5Y [19]
  IC50: Not Active

## COc1ccc(CN2CCC(COC(=O)/C=C/c3ccc(O)c(OC)c3)CC2)cc1
Acetylcholinesterase
  pIC50: < 4.52
[1]
  pEC50: 4.11

## COc1cc(/C=C/C(=O)OCC2CCN(Cc3ccc(N4CCOCC4)cc3)CC2)ccc1O
Acetylcholinesterase
  pIC50: < 4.52
[1]
  pEC50: 4.13

## COc1ccc(/C=C/C(=O)OCC2CCN(Cc3ccccc3)CC2)cc1O
Acetylcholinesterase
  pIC50: < 4.52
[1]
  pEC50: < 4.00

## COc1cc(/C=C/C(=O)OCC2CCN(Cc3ccc4c(c3)OCO4)CC2)ccc1O
Acetylcholinesterase
  pIC50: < 4.52
[1]
  pEC50: < 4.00

## COc1ccc2c(c1)c(CC(=O)O)c(C)n2C(=O)c1ccc(Cl)cc1 [INDOMETHACIN]
Mus musculus [3]
  Activity: Active
Mus musculus [22]
  Activity: Active
Mus musculus [4]
  Activity: Active
Mus musculus [13]
  inhibition in vivo at 100 µmol/kg: 50%
Mus musculus [14]
  inhibition in vivo at 100 µmol/kg: 42%
Mus musculus [15]
  Activity: Active

## COc1cc2c(cc1OC)C(=O)C(CC1CCN(Cc3ccccc3)CC1)C2 (configuration not stated) [DONEPEZIL]
SH-SY5Y [19]
  IC50: Not Active
SH-SY5Y [5]
  Activity: <50%
